Test results taken from paper PMC9394215 (Journal for Immunotherapy of Cancer, 2022).
Where two headings read alike, the source gives them in different places.

What was measured:
[1] = molecular target: T1, NPP1 (Homo sapiens, UniProt P22413); assay: NPP1 assay; assay type: biochemical
T1 sequence (P22413 98-925 limits assumed): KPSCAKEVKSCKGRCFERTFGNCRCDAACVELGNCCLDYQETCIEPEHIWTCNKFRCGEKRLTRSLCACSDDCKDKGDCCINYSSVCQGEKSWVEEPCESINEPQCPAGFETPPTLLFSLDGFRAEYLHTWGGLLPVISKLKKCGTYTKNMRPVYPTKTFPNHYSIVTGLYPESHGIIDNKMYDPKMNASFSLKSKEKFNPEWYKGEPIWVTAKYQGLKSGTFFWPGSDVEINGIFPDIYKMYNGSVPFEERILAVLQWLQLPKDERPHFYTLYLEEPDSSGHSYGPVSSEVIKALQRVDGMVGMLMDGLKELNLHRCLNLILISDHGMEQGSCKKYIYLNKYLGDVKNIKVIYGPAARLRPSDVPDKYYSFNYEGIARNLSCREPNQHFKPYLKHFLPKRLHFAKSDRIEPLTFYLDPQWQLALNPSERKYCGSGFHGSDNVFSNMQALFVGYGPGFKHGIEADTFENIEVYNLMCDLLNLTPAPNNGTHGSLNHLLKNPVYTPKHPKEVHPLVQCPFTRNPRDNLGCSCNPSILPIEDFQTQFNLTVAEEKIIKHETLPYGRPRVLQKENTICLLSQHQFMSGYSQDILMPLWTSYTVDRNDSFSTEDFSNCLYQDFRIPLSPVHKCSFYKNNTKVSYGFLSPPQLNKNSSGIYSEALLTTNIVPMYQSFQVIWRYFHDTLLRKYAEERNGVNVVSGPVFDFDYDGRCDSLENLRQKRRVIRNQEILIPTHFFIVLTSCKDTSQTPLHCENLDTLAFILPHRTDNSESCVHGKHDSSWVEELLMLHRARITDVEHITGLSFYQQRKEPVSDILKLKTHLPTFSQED
Summary of the method: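 Crude soluble NPP1 (800 ng, Sf9-expressed) was incubated with 50 µM test compound, 2% DMSO and 300 µM ATP. Buffer: 10 mM CHES, pH 9.0, 2 mM CaCl2, 1 mM MgCl2; 30 min at 37°C with shaking. The reaction was stopped by 5 min at 90°C, then cooled on ice. Product AMP was quantified by capillary electrophoresis.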

[2] = molecular target: T2, human CD39 (Homo sapiens, UniProt P49961); assay: CE-UV; assay type: biochemical
T2 sequence (P49961 1-510): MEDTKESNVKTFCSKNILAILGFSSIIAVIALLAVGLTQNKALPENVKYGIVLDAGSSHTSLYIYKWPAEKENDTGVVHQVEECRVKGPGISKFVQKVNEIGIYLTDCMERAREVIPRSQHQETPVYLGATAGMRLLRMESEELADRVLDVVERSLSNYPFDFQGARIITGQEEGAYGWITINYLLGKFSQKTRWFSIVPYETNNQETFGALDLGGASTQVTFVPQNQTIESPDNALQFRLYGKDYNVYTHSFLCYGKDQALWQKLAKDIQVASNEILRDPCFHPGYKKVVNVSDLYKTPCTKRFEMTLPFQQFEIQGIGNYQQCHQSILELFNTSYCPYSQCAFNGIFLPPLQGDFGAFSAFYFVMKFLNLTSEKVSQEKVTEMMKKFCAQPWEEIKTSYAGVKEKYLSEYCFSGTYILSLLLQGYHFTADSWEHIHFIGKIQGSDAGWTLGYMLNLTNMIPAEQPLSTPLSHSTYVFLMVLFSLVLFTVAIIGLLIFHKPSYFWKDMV
Summary of the method: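 Recombinant human CD39 (COS-7 membranes) was incubated with test compound (0.1–300 µM) and 100 µM ATP. Buffer: 10 mM HEPES, 2 mM CaCl2, 1 mM MgCl2, pH 7.4; 30 min at 37°C. Reactions were stopped by heating 10 min at 90°C. ATP, ADP and AMP were separated by capillary electrophoresis with UV detection.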

[3] = system: human PBMCs; assay: HPLC assay of AMPase activity; assay type: cell-based; conditions: 1-100 µM ceritinib; 1 µM eAMP
Summary of the method: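 PBMCs were isolated from buffy coats by density gradient. Cells (2×10^5) were pretreated with test compound (1, 10, 50, 100 µM) for 15 min at 37°C, then given 1 µM eATP (ATPase) or eAMP (AMPase) for 30 min at 37°C. Cells were removed and supernatants 10 kDa-filtered. Etheno-nucleotides were quantified by reversed-phase C8 HPLC (phosphate pH 6.0/methanol gradient; fluorescence 230/410 nm) against standards; singlets, n=2–3.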

[4] = molecular target: T2, human CD39; assay type: biochemical
Summary of the method: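 CD39 came from human umbilical cord membranes (50.0 ng protein per well). Substrate was 50 µM ATP in 10 mM HEPES, 2 mM CaCl2, 1 mM MgCl2, pH 7.4, with ≤2% DMSO. Enzyme and test compound were preincubated 5 min at 37°C; reaction ran 15 min at 37°C. Malachite green/molybdate was added and A600 read after 20 min at 25°C, minus a heat-denatured enzyme blank. Screening was at 10 µM; curves spanned 0.1–300 µM; n=3.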

[5] = molecular target: T3, NTPDase8 (Homo sapiens, UniProt Q5MY95); assay: Malachite green assay, NTPDase8 in COS-7 cell membranes; assay type: biochemical
T3 sequence (Q5MY95 1-495): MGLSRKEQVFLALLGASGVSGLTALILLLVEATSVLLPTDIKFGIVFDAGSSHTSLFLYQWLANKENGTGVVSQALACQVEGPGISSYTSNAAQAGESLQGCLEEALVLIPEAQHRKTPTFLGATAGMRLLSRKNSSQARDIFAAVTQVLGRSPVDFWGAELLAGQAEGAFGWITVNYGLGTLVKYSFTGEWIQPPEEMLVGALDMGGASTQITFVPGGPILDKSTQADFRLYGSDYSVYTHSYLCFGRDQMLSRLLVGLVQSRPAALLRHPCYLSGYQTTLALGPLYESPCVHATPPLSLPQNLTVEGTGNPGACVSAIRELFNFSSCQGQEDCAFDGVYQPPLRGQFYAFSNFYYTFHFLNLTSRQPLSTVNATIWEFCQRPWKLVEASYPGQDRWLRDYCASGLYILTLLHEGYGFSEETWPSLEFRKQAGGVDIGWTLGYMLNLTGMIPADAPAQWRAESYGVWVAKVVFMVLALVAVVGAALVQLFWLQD
Summary of the method: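 Human NTPDase2, -3 or -8 was expressed in COS-7 membranes (ca. 100 ng protein, adjusted for 10–20% substrate conversion). Enzyme was preincubated 5 min at 37°C with test compound (50 µM single point, or 0.1–300 µM for curves). It was then incubated 15 min at 37°C with 100 µM ATP in HEPES/CaCl2/MgCl2, pH 7.4, ≤2% DMSO. Malachite green absorbance at 600 nm was corrected by a denatured-enzyme blank; n=3.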

[6] = molecular target: T2, human CD39; assay: Inhibition type experiments, malachite green assay on recombinant human CD39; assay type: biochemical

With `Cc1cc(Nc2ncc(Cl)c(Nc3ccccc3S(=O)(=O)C(C)C)n2)c(OC(C)C)cc1C1CCNCC1` [ceritinib, Ceritinib] the IC50 [1] was > 50 µM, the inhibition at 50 µM ([1]; read-out: % inhibition at 50 µM) was 8% and the IC50 [2] was 13.7 ± 0.6 µM. For the same molecule, the “effect on hydrolysis of eAMP by PBMCs” value [3] was “only a minor effect”, the IC50 [4] was 11.3 ± 0.8 µM and the inhibition at 10 µM ([4]; read-out: inhibition of human CD39) was > 50%. For the same molecule, the IC50 [5] was 20.3 ± 1.5 µM, the Ki [6] was 11 µM and the inhibition type ([6]; Km unchanged, Vmax decreased, Hanes-Woolf plot) was “non-competitive, allosteric”.
